The values below come from PMC2635062 (Cancer research, 2009).

Structures are written as SMILES. Where two headings read alike, the source gives them in different places.

One assay has as its system SiHa. Briefly: CellTiter-Glo cytotoxicity assay, SiHa. The format is cell-based. The conditions noted are these: Homo sapiens. An outline of the steps:
(§1)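 About 5,000 cells/well were dosed either continuously or for a 1 h pulse. After the pulse, cells were washed with pre-warmed medium and kept drug-free. Viability was read by CellTiter-Glo luminescence 72 h after dosing began. IC50 was the half-maximal growth-inhibiting concentration.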
For orientation: Cellular ATP, detected with luciferase, serves as a proxy for viable cell number.

The subject of the next assay is SKNSH. Briefly: CellTiter-Glo cytotoxicity assay, SKNSH. Type of assay: cell-based. Particulars: Homo sapiens, SK-N-SH. A digest of the protocol:
as §1

The next assay concerns cancer cell lines. Briefly: CellTiter-Glo cytotoxicity assay, cancer cell lines in general. Type of assay: cell-based, human. An outline of the steps: as §1
Assay [1] has as its system various cancer cell lines. Particulars: read-out: IC50 against various cancer cell lines; in vitro; cited from earlier work.
In the next assay the test system is HCT-116. Briefly: CellTiter-Glo cytotoxicity assay, HCT-116. The format is cell-based. Particulars: Homo sapiens. An outline of the steps: as §1
The next assay deals with SiHa cells. Briefly: Caspase Glo 3/7 assay, SiHa. Type of assay: cell-based, human. The conditions noted are these: 10 or 30 μM with 50 nM compound 3, 72 hours.
Assay [2] concerns MRC5, WI-38 and IMR-90 normal lung fibroblast cell lines. Briefly: Caspase Glo 3/7 assay, normal lung fibroblasts. Particulars: control, 1 microM for 72 hours. The format is cell-based, human.

Usually IC50 stands for the concentration that inhibits the measured activity by half. On to `CCC(=C/[C@H](C)C/C=C/C(C)=C/[C@@H](C)C(=O)[C@@H](C)[C@H](O)[C@@H](C)C/C(C)=C/C(=O)O)/C=C/[C@@H]1OC(=O)C=C[C@@H]1C` [Leptomycin B], for which the IC50 is 0.4 nM with SiHa (72 h, read-out: SiHa (IC50 nM) 72h); 2.1 nM with SiHa (read-out: SiHa (IC50 nM) 1h); 0.4 nM with SKNSH (72 h, read-out: SKNSH (IC50 nM) 72h); 4.1 nM in the assay with SKNSH (read-out: SKNSH (IC50 nM) 1h); under 5 nM with cancer cell lines (Homo sapiens, read-out: IC50, one hour exposure); 0.1 to 10 nM in assay [1]. Also, the IC50 turned out to be 0.3 nM with HCT-116 (HCT-116, 72 h, read-out: HCT-116 (IC50 nM) 72h) and 4.3 nM in the assay on HCT-116 (HCT-116, read-out: HCT-116 (IC50 nM) 1h). Moreover, in the assay on cancer cell lines (most cancer cell lines, 72 hour exposure), the “IC50, 72 hour exposure” value is on record as “sub-nanomolar”.
As to `Cc1ccc(C(=O)Cn2c3c(sc2=N)CCCC3)cc1` [pifithrin-alpha], the “Effect on compound 3-induced apoptosis (caspase 3/7)” value with SiHa cells is listed as “blocked compound 3-induced apoptosis”.
Turning to `CN[C@@H]1C[C@H]2O[C@@](C)([C@@H]1OC)n1c3ccccc3c3c4c(c5c6ccccc6n2c5c31)C(=O)NC4` [staurosporine], in assay [2], the “Caspase 3/7 activation” value is on record as “dramatic induction of caspases”.
